Test results as given in ChEMBL document CHEMBL4334538, “Mitochondrial Impairment by Cyanine-Based Small Molecules Induces Apoptosis in Cancer Cells” (ACS Med Chem Lett, 2020).
pIC50: −log10 of the molar value. Active and inactive are the calls of the source. No cut-off for these calls is given here.

Assays:
[1] = test system: HeLa; experiment: Cytotoxicity against human HeLa cells assessed as cell killing after 24 hrs by MTT assay; assay type: functional, cell-based
[2] = test system: HeLa; experiment: Cytotoxicity against human HeLa cells assessed as cell viability at 10 uM after 24 hrs by MTT assay relative to control; assay type: functional; settings: read-out: Activity
[3] = test system: HEK293; experiment: Cytotoxicity against HEK293 cells assessed as reduction in cell viability after 24 hrs by MTT assay; assay type: cell-based; settings: Homo sapiens, HEK293, 24 h
[4] = Cytotoxicity against HEK293 cells assessed as cell viability at 5 uM after 24 hrs by MTT assay relative to control; assay type: cell-based; settings: human, read-out: Activity
[5] = Drug uptake in mitochondria of human HeLa cells at 150 nM incubated for 20 mins by mito-tracker green dye based laser confocal microscopic analysis; assay type: ADME; settings: 0.15 µM
Method in brief: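 HeLa cells exposed to compound at 150 nM for 20 min, mitochondria then stained with MitoTracker Green; colocalization by confocal laser scanning microscopy with intensity scatter plots and z-stack maximum projections.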

[6] = test system: HeLa; experiment: Induction of mitochondrial damage in human HeLa cells assessed as opening of MPTP by measuring fold increase in fluorescence intensity at 800 nM after 24 hrs by Calcein AM/CoCl2 based confocal microscopic analysis relative to control; settings: Mitochondria
Method in brief: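 HeLa cells treated 24 h, then loaded with Calcein AM plus CoCl2; live cells imaged by confocal microscopy and green fluorescence intensity quantified against untreated control.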

[7] = test system: HeLa; experiment: Induction of morphological changes in mitochondria of human HeLa cells assessed as reduction in mitochondrial area at 500 nM after 3 hrs by laser confocal microscopic analysis relative to untreated control
Method in brief: (§1)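 Mitochondrial morphology: HeLa cells given 500 nM compound for 3 h, mitochondria visualized by confocal imaging (controls stained with MitoTracker Green); fragmentation scored and average mitochondrial area quantified against control.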

[8] = test system: HeLa; experiment: Decrease in Bcl-2 expression in human HeLa cells assessed as fold change in fluorescent intensity at 900 nM after 24 hrs by Alexa fluor 488/DAPI-staining based confocal microscopic analysis relative to untreated control; assay type: functional
Method in brief: (§2)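 Immunofluorescence: HeLa cells treated 24 h, probed with Bcl-2, Bcl-xl or Bax primary antibodies and Alexa Fluor 488 secondary, nuclei counterstained with DAPI; confocal green intensity quantified relative to control.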

[9] = test system: HeLa; experiment: Decrease in Bcl-xl expression in human HeLa cells assessed as fold change in fluorescent intensity at 900 nM after 24 hrs by Alexa fluor 488/DAPI-staining based confocal microscopic analysis relative to untreated control; assay type: functional; method in brief: as §2
[10] = test system: HeLa; experiment: Increase in Bax expression in human HeLa cells assessed as fold change in fluorescent intensity at 900 nM after 24 hrs by Alexa fluor 488/DAPI-staining based confocal microscopic analysis relative to untreated control; assay type: functional; method in brief: as §2
[11] = test system: HeLa; experiment: Decrease in Bcl-2 expression in human HeLa cells at 900 nM after 24 hrs by Western blot analysis relative to control; assay type: functional
Method in brief: (§3)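 Western blot of HeLa cellular proteins after 24 h compound treatment; Bcl-2, Bcl-xl and Bax bands quantified relative to control.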

[12] = test system: HeLa; experiment: Decrease in Bcl-xl expression in human HeLa cells at 900 nM after 24 hrs by Western blot analysis relative to control; assay type: functional; method in brief: as §3
[13] = test system: HeLa; experiment: Up regulation of Bax expression in human HeLa cells at 900 nM after 24 hrs by Western blot analysis relative to control; assay type: functional; method in brief: as §3
[14] = test system: HeLa; experiment: Induction of ROS generation in human HeLa cells assessed as fold change in fluorescent intensity at 500 to 800 nM after 24 hrs by H2DCF-DA staining-based fluorescence microscopic analysis relative to untreated control; assay type: functional
Method in brief: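 ROS read-out: HeLa cells treated with compound, then incubated with H2DCFDA; green fluorescence imaged by fluorescence/confocal microscopy and intensity quantified versus control.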

[15] = test system: HeLa; experiment: Induction of cell cycle arrest in human HeLa cells assessed as apoptotic cells at 900 nM after 24 hrs by RNase/PI-staining based flow cytometric analysis (reference value: 1.25%); assay type: functional
[16] = test system: HeLa; experiment: Induction of cell cycle arrest in human HeLa cells assessed as accumulation of cells at G0/G1 phase at 900 nM after 24 hrs by RNase/PI-staining based flow cytometric analysis (reference value: 47.43%); assay type: functional
[17] = test system: HeLa; experiment: Induction of cell cycle arrest in human HeLa cells assessed as accumulation of cells at S phase at 900 nM after 24 hrs by RNase/PI-staining based flow cytometric analysis (reference value: 13.83%); assay type: functional
[18] = test system: HeLa; experiment: Induction of cell cycle arrest in human HeLa cells assessed as accumulation of cells at G2/M phase at 900 nM after 24 hrs by RNase/PI-staining based flow cytometric analysis (reference value: 33.91%); assay type: functional
[19] = test system: HeLa; experiment: Induction of apoptosis in human HeLa cells assessed as viable cells at 900 nM after 24 hrs by APC-AnnexinV/7-AAD staining based flow cytometric analysis (reference value: 96.4%); assay type: functional; settings: read-out: Activity
Method in brief: (§4)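 After 24 h treatment, HeLa cells stained with APC-Annexin V (phosphatidylserine) and 7-AAD (nuclear DNA of necrotic cells), then sorted by flow cytometry into viable, early, late apoptotic and necrotic populations.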

[20] = test system: HeLa; experiment: Induction of apoptosis in human HeLa cells assessed as early apoptotic cells at 900 nM after 24 hrs by APC-AnnexinV/7-AAD staining based flow cytometric analysis (reference value: 0.2%); assay type: functional; method in brief: as §4
[21] = test system: HeLa; experiment: Induction of apoptosis in human HeLa cells assessed as late apoptotic cells at 900 nM after 24 hrs by APC-AnnexinV/7-AAD staining based flow cytometric analysis (reference value: 2.3%); assay type: functional; method in brief: as §4
[22] = test system: HeLa; experiment: Induction of apoptosis in human HeLa cells assessed as necrotic cells at 900 nM after 24 hrs by APC-AnnexinV/7-AAD staining based flow cytometric analysis (reference value: 1.1%); assay type: functional; method in brief: as §4
[23] = test system: HeLa; experiment: Induction of morphological changes in mitochondria of human HeLa cells assessed as mitochondrial fragmentation at 500 nM after 3 hrs by mito-tracker green dye based laser confocal microscopic analysis; method in brief: as §1
[24] = test system: HeLa; experiment: Induction of apoptosis in human HeLa cells assessed as reduction in caspase-3 expression at 900 nM after 24 hrs by Western blot analysis relative to control; assay type: functional
Method in brief: (§5)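 HeLa cells incubated 24 h with compound; whole-cell proteins run on gel electrophoresis and blotted for pro-caspase-3 and pro-caspase-9.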

[25] = test system: HeLa; experiment: Induction of apoptosis in human HeLa cells assessed as reduction in caspase-9 expression at 900 nM after 24 hrs by Western blot analysis relative to control; assay type: functional; method in brief: as §5
[26] = test system: HeLa; experiment: Cytotoxicity against human HeLa cells assessed as reduction in cell viability after 24 hrs by MTT assay
[27] = test system: HeLa; experiment: Cytotoxicity against human HeLa cells assessed as cell death at 10 uM after 24 hrs by MTT assay; assay type: functional, cell-based

COc1cc(OC)cc(-c2cc(OC)c(/C=C/C3=[N+](C)c4ccccc4C3(C)C)[nH]2)c1
pIC50 [1]: 5.35 to 6.04
inhibition [1]: Dose-dependent effect

COc1cc(-c2ccco2)[nH]c1/C=C/C1=[N+](C)c2ccccc2C1(C)C
pIC50 [1]: 5.35 to 6.04
inhibition [1]: Dose-dependent effect

COc1ccc(-c2cc(OC)c(/C=C/C3=[N+](C)c4ccccc4C3(C)C)[nH]2)c(OC)c1
pIC50 [1]: 5.35 to 6.04
inhibition [1]: Dose-dependent effect

COc1cc(-c2cccc(OC)c2OC)[nH]c1/C=C/C1=[N+](C)c2ccccc2C1(C)C
pIC50 [1]: 5.35 to 6.04
inhibition [1]: Dose-dependent effect

COC1=CC(c2cc3ccccc3[nH]2)=N/C1=C\c1[nH]c(C)cc1C [OBATOCLAX]
viability at 10 µM [2]: 70.3%

COc1ccc(OC)c(-c2cc(OC)c(/C=C/C3=[N+](C)c4ccccc4C3(C)C)[nH]2)c1
pIC50 [1]: 5.35 to 6.04
inhibition [1]: Dose-dependent effect

COc1cc(-c2cc3ccccc3[nH]2)[nH]c1/C=C/C1=[N+](C)c2ccccc2C1(C)C.[I-]
pIC50 [1]: 6.01
inhibition [1]: Dose-dependent effect
pIC50 [3]: 5.59
viability at 24 h, 5 µM [4]: 24%
Drug uptake [5]: Active
fold change (FC) [6]: 3.6
fold change (FC) [7]: 3.4
fold change (FC) [8]: 8.5
fold change (FC) [9]: 10.1
fold change (FC) [10]: 2.1
fold change (FC) [11]: 6.4
fold change (FC) [12]: 4
fold change (FC) [13]: 3.6
fold change (FC) [14]: 16.1
Activity [15]: 4.68%
Activity [16]: 67.96%
Activity [17]: 6.42%
Activity [18]: 16.79%
viability at 0.9 µM [19]: 0.1%
Activity [20]: 0%
Activity [21]: 99.5%
Activity [22]: 0.4%
Activity [23]: Active
fold change (FC) [24]: 3.5
fold change (FC) [25]: 1.9

COc1cccc2c1C(=O)c1c(O)c3c(c(O)c1C2=O)C[C@@](O)(C(=O)CO)C[C@@H]3O[C@H]1C[C@H](N)[C@H](O)[C@H](C)O1 [DOXORUBICIN]
pIC50 [26]: 5.70

COc1cc(-c2cc3ccccc3s2)[nH]c1/C=C/C1=[N+](C)c2ccccc2C1(C)C
pIC50 [1]: 5.35 to 6.04
inhibition [1]: Dose-dependent effect

CCc1c2c(nc3ccc(O)cc13)-c1cc3c(c(=O)n1C2)COC(=O)[C@]3(O)CC
Activity [27]: inactive

COc1cc(-c2ccc[nH]2)[nH]c1/C=C/C1=[N+](C)c2ccccc2C1(C)C
pIC50 [1]: 5.35 to 6.04
inhibition [1]: Dose-dependent effect

COc1ccc(-c2cc(OC)c(/C=C/C3=[N+](C)c4ccccc4C3(C)C)[nH]2)cc1OC
pIC50 [1]: 5.35 to 6.04
inhibition [1]: Dose-dependent effect

COc1ccc2[nH]c(-c3cc(OC)c(/C=C/C4=[N+](C)c5ccccc5C4(C)C)[nH]3)cc2c1.[I-]
pIC50 [1]: 6.04
inhibition [1]: Dose-dependent effect
pIC50 [3]: 5.58
viability at 24 h, 5 µM [4]: 25%
Drug uptake [5]: Active
fold change (FC) [6]: 3.9
fold change (FC) [7]: 2.6
fold change (FC) [8]: 5.7
fold change (FC) [9]: 8.4
fold change (FC) [10]: 2.4
fold change (FC) [11]: 9.3
fold change (FC) [12]: 5.6
fold change (FC) [13]: 4.1
fold change (FC) [14]: 22.4
Activity [15]: 3.47%
Activity [16]: 63.94%
Activity [17]: 13.52%
Activity [18]: 15%
viability at 0.9 µM [19]: 0.3%
Activity [20]: 0%
Activity [21]: 98.7%
Activity [22]: 1%
Activity [23]: Active
fold change (FC) [24]: 3.7
fold change (FC) [25]: 2

COc1cc(-c2ccc3c(c2)OCO3)[nH]c1/C=C/C1=[N+](C)c2ccccc2C1(C)C
pIC50 [1]: 5.35 to 6.04
inhibition [1]: Dose-dependent effect

CC(=O)O[C@H]1C(=O)[C@@]2(C)[C@H]([C@H](OC(=O)c3ccccc3)[C@]3(O)C[C@H](OC(=O)[C@H](O)[C@@H](NC(=O)c4ccccc4)c4ccccc4)C(C)=C1C3(C)C)[C@]1(OC(C)=O)CO[C@@H]1C[C@@H]2O [PACLITAXEL]
viability at 10 µM [2]: 68.7%

COc1cc(-c2c(OC)cccc2OC)[nH]c1/C=C/C1=[N+](C)c2ccccc2C1(C)C
pIC50 [1]: 5.35 to 6.04
inhibition [1]: Dose-dependent effect

COc1cc(-c2ccc3ccccc3c2)[nH]c1/C=C/C1=[N+](C)c2ccccc2C1(C)C
pIC50 [1]: 5.35 to 6.04
inhibition [1]: Dose-dependent effect

COc1cc(-c2ccccc2)[nH]c1/C=C/C1=[N+](C)c2ccccc2C1(C)C
pIC50 [1]: 5.35 to 6.04
inhibition [1]: Dose-dependent effect

COc1cc(-c2cccs2)[nH]c1/C=C/C1=[N+](C)c2ccccc2C1(C)C
pIC50 [1]: 5.35 to 6.04
inhibition [1]: Dose-dependent effect

COc1cc(-c2cc3ccccc3o2)[nH]c1/C=C/C1=[N+](C)c2ccccc2C1(C)C
pIC50 [1]: 5.35 to 6.04
inhibition [1]: Dose-dependent effect
